Measured values taken from ChEMBL document CHEMBL4627297, “Comparative reactivity analysis of small-molecule thiol surrogates” (Bioorg Med Chem, 2020).

Columns and labels:
[1] = Drug reactivity against N-benzoyl-glutathione in pH 7.4 PBS buffer assessed as half life at 250 uM measured up to 72 hrs by HPLC-MS/MS analysis; type: ADME; conditions: PBS buffer with N-benzoyl-glutathione (thiol reactivity)
How it was run: (§1)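 Fragment (500 µM in PBS pH 7.4 with 10% acetonitrile and 200 µM indoprofen internal standard) was mixed 1:1 with 10 mM thiol surrogate in PBS. Final concentrations were 250 µM fragment, 5 mM thiol, 100 µM indoprofen and 5% acetonitrile, giving pseudo-first-order conditions. HPLC sampling at 0, 1, 2, 4, 8, 12, 24, 48 and 72 h.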

[2] = Drug reactivity against cysteine in pH 7.4 PBS buffer assessed as half life at 250 uM measured up to 72 hrs by HPLC-MS/MS analysis; type: ADME; conditions: PBS buffer with cysteine (thiol reactivity); how it was run: as §1
[3] = Drug reactivity against cysteamine in pH 7.4 PBS buffer assessed as half life at 250 uM measured up to 72 hrs by HPLC-MS/MS analysis; type: ADME; conditions: PBS buffer with cysteamine (thiol reactivity); how it was run: as §1
[4] = Drug reactivity against N-benzoyl-cysteine in pH 7.4 PBS buffer assessed as half life at 250 uM measured up to 72 hrs by HPLC-MS analysis; type: ADME; conditions: PBS buffer with N-benzoyl-cysteine (thiol reactivity); how it was run: as §1
[5] = Solubility of the compound in pH 7.4 PBS buffer; type: physicochemical
How it was run: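 Solubility was judged by eye as the absence of precipitation during the thiol reactivity incubations. Conditions were 250 µM fragment in PBS pH 7.4 with 5% acetonitrile, over up to 72 h.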

[6] = Drug reactivity against glutathione in pH 7.4 PBS buffer assessed as half life at 250 uM measured up to 72 hrs by HPLC analysis; type: ADME; conditions: PBS buffer with glutathione (thiol reactivity); how it was run: as §1
[7] = Drug reactivity against N-bezoyl-cysteamine in pH 7.4 PBS buffer assessed as half life at 250 uM measured up to 72 hrs by HPLC analysis; type: ADME; conditions: PBS buffer with N-benzoyl-cysteamine (thiol reactivity); how it was run: as §1
[8] = Drug reactivity against N-acetyl-cysteine in pH 7.4 PBS buffer assessed as half life at 250 uM measured up to 72 hrs by HPLC-MS analysis; type: ADME; conditions: PBS buffer with N-acetyl-cysteine (thiol reactivity); how it was run: as §1

Question: Which half-life at 250 µM [1] does the source give for `FC(F)(F)c1cc(N=C=S)cc(C(F)(F)F)c1` here?
Answer: Its half-life at 250 µM is < 0.017 h.

Question: What about the half-life at 250 µM [2] of the same compound?
Answer: The half-life at 250 µM was < 1.02 min.

Question: And the half-life at 250 µM [3]?
Answer: Its half-life at 250 µM is < 1.02 min.

Question: And the half-life at 250 µM [4]?
Answer: The half-life at 250 µM was 1.02 min.

Question: What about the solubility [5] of the same compound?
Answer: Its solubility is “Soluble”.

Question: And the half-life at 250 µM [6]?
Answer: Its half-life at 250 µM is < 1.02 min.

Question: What about the half-life at 250 µM [7] of the same compound?
Answer: Its half-life at 250 µM is < 1.02 min.

Question: And the half-life at 250 µM [8]?
Answer: Its half-life at 250 µM is < 0.017 h.

Question: With `Fc1cc(C(F)(F)F)cc(C(F)(F)F)c1` as the compound, how does the half-life at 250 µM [1] read?
Answer: Its half-life at 250 µM is > 50 h.

Question: What about the half-life at 250 µM [2] of the same compound?
Answer: Its half-life at 250 µM is > 3000 min.

Question: What about the half-life at 250 µM [3] of the same compound?
Answer: Its half-life at 250 µM is > 3000 min.

Question: And the half-life at 250 µM [4]?
Answer: Its half-life at 250 µM is > 3000 min.

Question: What about the solubility [5] of the same compound?
Answer: Its solubility is “Soluble”.

Question: And the half-life at 250 µM [7]?
Answer: Its half-life at 250 µM is > 3000 min.

Question: And the half-life at 250 µM [8]?
Answer: Its half-life at 250 µM is > 50 h.

Question: What does the source list for `FC(F)(F)c1cc(S)cc(C(F)(F)F)c1`?
Answer: half-life at 250 µM [1]: 11.2 h; half-life at 250 µM [2]: > 3000 min; half-life at 250 µM [3]: > 3000 min; half-life at 250 µM [4]: > 3000 min; solubility [5]: Soluble; half-life at 250 µM [6]: 1890 min; half-life at 250 µM [7]: > 3000 min; half-life at 250 µM [8]: 33 h

Question: Which half-life at 250 µM [1] does the source give for `C=CC(=O)Oc1cc(C(F)(F)F)cc(C(F)(F)F)c1` here?
Answer: The half-life at 250 µM was < 0.017 h.

Question: And the half-life at 250 µM [2]?
Answer: The half-life at 250 µM was < 1.02 min.

Question: And the half-life at 250 µM [3]?
Answer: Its half-life at 250 µM is < 1.02 min.

Question: What about the half-life at 250 µM [4] of the same compound?
Answer: Its half-life at 250 µM is < 1.02 min.

Question: What about the solubility [5] of the same compound?
Answer: Its solubility is “Soluble”.

Question: And the half-life at 250 µM [6]?
Answer: The half-life at 250 µM was < 1.02 min.

Question: What about the half-life at 250 µM [7] of the same compound?
Answer: The half-life at 250 µM was < 1.02 min.

Question: And the half-life at 250 µM [8]?
Answer: Its half-life at 250 µM is < 0.017 h.

Question: Which results are given for `O=C(CBr)c1cc(C(F)(F)F)cc(C(F)(F)F)c1`?
Answer: half-life at 250 µM [1]: < 0.017 h; half-life at 250 µM [2]: < 1.02 min; half-life at 250 µM [3]: < 1.02 min; half-life at 250 µM [4]: < 1.02 min; solubility [5]: Soluble; half-life at 250 µM [6]: < 1.02 min; half-life at 250 µM [7]: < 1.02 min; half-life at 250 µM [8]: < 0.017 h
